Converted amounts (≈) assume the structure as drawn. The source made the active and inactive calls. The calls are words filed in the database; no cut-off is given here.
Key:
Nucleic Acid [1] = experiment: Inhibitory activity against DNA polymerase III (DNA pol III) of Staphylococcus aureus at a concentration of 500 uM; NA means Inactive; assay type: nucleic-acid assay
Summary of the method: (§1)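 S. aureus pol III was PCR-cloned into pET15, expressed in BL21 (1 mM IPTG), and purified on HiTrapQ then HiTrap Blue. Enzyme-started, it ran 30 min at 30 °C and was stopped with cold TCA/NaPPi. Incorporation was read by filter capture and scintillation counting.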

Nucleic Acid [2] = experiment: Inhibitory activity against DNA polymerase III (DNA pol III) of Staphylococcus aureus at a concentration of 500 uM; assay type: nucleic-acid assay; summary of the method: as §1
Streptococcus pneumoniae = experiment: Antibacterial activity against Streptococcus pneumoniae; assay type: functional
Summary of the method: (§2)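 Broth microdilution MIC against B. subtilis F2, E. faecium RLA-1, S. aureus MB2865 and S. pneumoniae MCL5350. Compounds were DMSO stocks, serially 2-fold diluted from 100 μM final, at 5% final DMSO, with a DMSO vehicle control. Wells were inoculated from cultures diluted in PBS and incubated overnight at 37 °C. MIC was scored visually as the lowest concentration preventing growth.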

Bacillus subtilis = experiment: Antibacterial activity against Bacillus subtilis; assay type: functional; summary of the method: as §2
Staphylococcus aureus = experiment: Antibacterial activity against Staphylococcus aureus; assay type: functional; summary of the method: as §2
Enterococcus faecium = experiment: Antibacterial activity against Enterococcus faecium; assay type: functional; summary of the method: as §2
Nucleic Acid [3] = experiment: Inhibitory activity against DNA polymerase III (DNA pol III) of Staphylococcus aureus; assay type: nucleic-acid assay; summary of the method: as §1

Row | inhibition (Nucleic Acid [2]) [%] | MIC (Streptococcus pneumoniae) [µg/mL] | MIC (Bacillus subtilis) [µg/mL] | IC50 (Nucleic Acid [3]) [µM] | SMILES | further results
1 |  |  |  |  | Oc1[nH]c(NCc2cccc(C(F)(F)F)c2)nc2nncc1-2 | NA (Nucleic Acid [1]): inactive
2 |  |  |  |  | Cc1ccc(CNc2nc(O)c3c[nH]nc3n2)c(C)c1 | inhibition (Nucleic Acid [1]): 12%
3 |  |  |  |  | Oc1[nH]c(NCc2ccccc2Cl)nc2nncc1-2 | NA (Nucleic Acid [1]): inactive
4 | 10 |  |  |  | COc1ccc(CNc2nc(O)c3c[nH]nc3n2)cc1 | 
5 | 36 | 26 (≈ 102 µM) | 13 (≈ 50.9 µM) |  | Cc1ccc(Nc2nc(O)c3c[nH]nc3n2)cc1C | 
6 | 62 | 14 (≈ 50.8 µM) | 7 (≈ 25.4 µM) | 214 | Cc1ccc(Nc2nc(O)c3c[nH]nc3n2)cc1Cl | MIC (Staphylococcus aureus): 14 µg/mL (≈ 50.8 µM); MIC (Enterococcus faecium): 28 µg/mL (≈ 102 µM)
7 | 23 |  |  |  | Oc1[nH]c(NCc2ccc(Br)cc2)nc2nncc1-2 | 
8 | 24 |  |  |  | Oc1[nH]c(NCc2ccc(F)c(Cl)c2)nc2nncc1-2 | 
9 | 69 | 8 (≈ 25 µM) | 8 (≈ 25 µM) | 129 | Cc1ccc(Nc2nc(O)c3c[nH]nc3n2)cc1Br | MIC (Staphylococcus aureus): 8 µg/mL (≈ 25 µM); MIC (Enterococcus faecium): 16 µg/mL (≈ 50 µM)
10 | 58 |  |  | 108 | Oc1[nH]c(NCc2ccc(Cl)c(Cl)c2)nc2nncc1-2 | 
11 | 88 | 13 (≈ 48.3 µM) | 7 (≈ 26 µM) | 68 | CCc1cc(Nc2nc(O)c3c[nH]nc3n2)ccc1C | MIC (Staphylococcus aureus): 27 µg/mL (≈ 100 µM); MIC (Enterococcus faecium): 13 µg/mL (≈ 48.3 µM)
12 |  |  |  |  | CC(C)c1ccc(CNc2nc(O)c3c[nH]nc3n2)cc1 | NA (Nucleic Acid [1]): inactive
13 | 86 | 9 (≈ 24.5 µM) | 9 (≈ 24.5 µM) | 71 | Cc1ccc(Nc2nc(O)c3c[nH]nc3n2)cc1I | MIC (Staphylococcus aureus): 9 µg/mL (≈ 24.5 µM); MIC (Enterococcus faecium): 18 µg/mL (≈ 49 µM)
14 | 32 |  |  |  | Oc1[nH]c(NCc2ccccc2)nc2nncc1-2 | 
15 |  |  |  |  | COc1cccc(CNc2nc(O)c3c[nH]nc3n2)c1 | NA (Nucleic Acid [1]): inactive

From ChEMBL document CHEMBL1145030, “Novel pyrazolo[3,4-d]pyrimidine-based inhibitors of Staphlococcus aureus DNA polymerase III: design, synthesis, and biological evaluation” (J Med Chem, 2003)
